Measurements taken from ChEMBL document CHEMBL4251609, “Substrate-derived triazolo- and azapeptides as inhibitors of cathepsins K and S” (Eur J Med Chem, 2018).
Activity calls are given as the source filed them. No cut-off for these calls is given here.

Tests used:
Trypsin (Homo sapiens) = Trypsin (Homo sapiens) (UniProt P07477+P07478+P35030); test: Inhibition of trypsin (unknown origin) incubated for 30 mins using Abz-Thr-Pro-Arg-Ser-Ala-Leu-Gln-EDDnp substrate; assay type: protein assay
Homo sapiens = organism: Homo sapiens; test: Inhibition of chymotrypsin (unknown origin) incubated for 30 mins using Abz-Thr-Pro-Phe-Ser-Gly-Gln-EDDnp substrate
[1] = target: T1, Neutrophil elastase (Homo sapiens) (UniProt P08246); test: Inhibition of human neutrophil elastase incubated for 30 mins using Abz-Ala-Pro-Glu-Glu-Ile-Met-Arg-Arg-Gln-(3-NO2-Tyr) substrate
T1 sequence (whole entry): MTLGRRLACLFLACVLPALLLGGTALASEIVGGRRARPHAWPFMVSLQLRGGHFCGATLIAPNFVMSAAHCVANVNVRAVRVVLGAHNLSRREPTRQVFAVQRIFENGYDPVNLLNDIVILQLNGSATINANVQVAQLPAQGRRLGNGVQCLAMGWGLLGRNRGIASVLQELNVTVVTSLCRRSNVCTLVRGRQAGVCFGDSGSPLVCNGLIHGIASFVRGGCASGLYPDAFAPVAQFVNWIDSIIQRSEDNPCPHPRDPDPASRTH

[2] = target: 72 kDa type IV collagenase (Homo sapiens) (UniProt P08253); test: Inhibition of human recombinant MMP-2 expressed in CHO cells incubated for 30 mins by Mca-Arg-Pro-Pro-Gly-Phe-Ser-Ala-Phe-Lys(Dnp) substrate; assay type: cell-based
Chain of 72 kDa type IV collagenase (Homo sapiens) (P08253 110-660 limits assumed): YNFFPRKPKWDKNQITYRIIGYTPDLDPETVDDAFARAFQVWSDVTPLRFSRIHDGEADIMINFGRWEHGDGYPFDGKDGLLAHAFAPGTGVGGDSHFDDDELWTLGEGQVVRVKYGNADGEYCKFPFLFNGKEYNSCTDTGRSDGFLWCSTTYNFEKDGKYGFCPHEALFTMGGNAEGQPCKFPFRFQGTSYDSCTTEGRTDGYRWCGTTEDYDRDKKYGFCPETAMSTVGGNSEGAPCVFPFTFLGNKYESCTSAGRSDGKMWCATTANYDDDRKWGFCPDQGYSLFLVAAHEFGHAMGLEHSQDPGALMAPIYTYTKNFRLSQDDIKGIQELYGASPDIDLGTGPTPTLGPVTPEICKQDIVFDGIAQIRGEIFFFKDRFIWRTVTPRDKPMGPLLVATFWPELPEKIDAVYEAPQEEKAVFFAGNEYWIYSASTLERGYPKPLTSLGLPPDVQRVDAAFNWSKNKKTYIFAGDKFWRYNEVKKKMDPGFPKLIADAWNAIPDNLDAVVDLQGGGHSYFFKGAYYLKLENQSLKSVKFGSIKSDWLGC

[3] = target: Cathepsin D (Homo sapiens) (UniProt P07339); test: Inhibition of human cathepsin D incubated for 30 mins using Mca-Gly-Lys-Pro-Ile-Leu-Phe-Phe-Arg-Leu-Lys(Dnp)-D-Arg-NH2 substrate
Chain of Cathepsin D (Homo sapiens) (P07339 65-162 limits assumed): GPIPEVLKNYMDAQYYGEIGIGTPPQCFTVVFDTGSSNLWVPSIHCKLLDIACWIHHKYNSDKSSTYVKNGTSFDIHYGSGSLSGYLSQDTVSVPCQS
Chain of Cathepsin D (Homo sapiens) (P07339 169-412 limits assumed): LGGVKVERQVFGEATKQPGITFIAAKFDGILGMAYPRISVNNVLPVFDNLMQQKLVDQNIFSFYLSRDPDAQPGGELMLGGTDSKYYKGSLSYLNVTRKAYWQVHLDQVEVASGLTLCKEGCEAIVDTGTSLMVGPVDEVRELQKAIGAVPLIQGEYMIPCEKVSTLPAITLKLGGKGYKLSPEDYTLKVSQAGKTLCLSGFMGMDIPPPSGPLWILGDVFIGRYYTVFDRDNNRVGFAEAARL

[4] = target: T2, Pro-cathepsin H (Homo sapiens) (UniProt P09668); test: Inhibition of human cathepsin H using fluorogenic AMC-derived peptide substrate assessed as reduction in residual activity preincubated for 30 mins followed by substrate addition
T2 sequence (whole entry): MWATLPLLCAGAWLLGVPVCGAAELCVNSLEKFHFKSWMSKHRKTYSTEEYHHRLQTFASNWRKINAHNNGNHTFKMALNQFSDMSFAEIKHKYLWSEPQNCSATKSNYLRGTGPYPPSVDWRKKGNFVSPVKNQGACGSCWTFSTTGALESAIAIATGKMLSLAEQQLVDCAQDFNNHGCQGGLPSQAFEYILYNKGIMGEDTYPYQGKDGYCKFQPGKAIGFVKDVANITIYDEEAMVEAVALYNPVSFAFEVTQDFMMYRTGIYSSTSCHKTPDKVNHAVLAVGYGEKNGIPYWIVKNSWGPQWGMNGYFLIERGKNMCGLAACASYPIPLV

[5] = target: Cathepsin B (Homo sapiens) (UniProt P07858); test: Inhibition of human cathepsin B
[6] = target: T3, Cathepsin K (Homo sapiens) (UniProt P43235); test: Inhibition of human cathepsin K using fluorogenic AMC-derived peptide substrate assessed as reduction in residual activity preincubated for 30 mins followed by substrate addition
T3 sequence (whole entry): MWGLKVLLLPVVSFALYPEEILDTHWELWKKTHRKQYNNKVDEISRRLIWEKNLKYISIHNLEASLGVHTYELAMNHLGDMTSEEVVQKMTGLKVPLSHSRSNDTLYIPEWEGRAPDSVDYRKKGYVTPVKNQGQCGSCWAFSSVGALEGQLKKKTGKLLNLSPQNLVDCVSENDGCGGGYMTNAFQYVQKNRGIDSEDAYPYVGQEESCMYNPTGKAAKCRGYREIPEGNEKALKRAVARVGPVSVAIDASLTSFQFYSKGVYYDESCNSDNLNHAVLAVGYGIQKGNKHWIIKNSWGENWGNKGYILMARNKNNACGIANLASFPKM

Procathepsin L [7] = target: T4, Procathepsin L (Homo sapiens, UniProt P07711); test: Inhibition of human cathepsin L using fluorogenic AMC-derived peptide substrate assessed as reduction in residual activity preincubated for 30 mins followed by substrate addition
Target sequence in this assay (P07711 114-333 limits assumed): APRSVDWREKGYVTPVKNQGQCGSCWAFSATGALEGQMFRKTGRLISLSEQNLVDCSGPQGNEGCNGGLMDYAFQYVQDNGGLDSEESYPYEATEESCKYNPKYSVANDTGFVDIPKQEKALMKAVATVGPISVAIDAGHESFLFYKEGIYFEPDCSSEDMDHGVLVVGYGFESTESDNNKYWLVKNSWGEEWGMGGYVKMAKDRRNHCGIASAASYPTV

Cathepsin S [8] = target: T5, Cathepsin S (Homo sapiens, UniProt P25774); test: Reversible inhibition of human cathepsin S at 600 uM preincubated for 30 mins followed by Biot-(PEG)2-Ahx-LeuValGly-DMK addition measured after 1 hr by chemiluminescence assay
Target sequence in this assay (P25774 115-331 limits assumed): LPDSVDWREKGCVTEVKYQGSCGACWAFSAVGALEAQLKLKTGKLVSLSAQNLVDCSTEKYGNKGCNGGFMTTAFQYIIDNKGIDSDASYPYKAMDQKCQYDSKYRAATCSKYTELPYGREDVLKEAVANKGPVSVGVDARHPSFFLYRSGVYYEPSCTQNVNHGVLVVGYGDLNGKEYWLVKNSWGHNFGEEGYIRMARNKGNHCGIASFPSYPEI

Cathepsin S [9] = target: T5, Cathepsin S; test: (§1) Reversible competitive inhibition of human cathepsin S using fluorogenic AMC-derived peptide substrate assessed as reduction in residual activity at pH 5.5 preincubated for 30 mins followed by substrate addition
Procedure, shortened: (§2)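 Ki values for cathepsin S determined at pH 5.5 and again at pH 7.4, a pH at which this enzyme stays stable and active, to compare the two conditions.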
Target sequence in this assay (P25774 115-331 limits assumed): as above

[10] = target: Cathepsin S (Mus musculus) (UniProt O70370); test: Inhibition of cathepsin S in C57/Bl6 mouse spleen lysate using Z-Val-Leu-Arg-AMC as substrate at 10 uM preincubated for 30 mins followed by substrate addition; assay type: subcellular
Cathepsin S [11] = target: T5, Cathepsin S; test: Reversible inhibition of human cathepsin S at 600 uM in presence of excess Z-LR-AMC
Target sequence in this assay (P25774 115-331 limits assumed): as above

[12] = target: Cathepsin B (Mus musculus) (UniProt P10605); test: Inhibition of cathepsin B in C57/Bl6 mouse spleen lysate using Z-Arg-Arg-AMC as substrate at 10 uM preincubated for 30 mins followed by substrate addition; assay type: subcellular
Chain of Cathepsin B (Mus musculus) (P10605 80-333 limits assumed): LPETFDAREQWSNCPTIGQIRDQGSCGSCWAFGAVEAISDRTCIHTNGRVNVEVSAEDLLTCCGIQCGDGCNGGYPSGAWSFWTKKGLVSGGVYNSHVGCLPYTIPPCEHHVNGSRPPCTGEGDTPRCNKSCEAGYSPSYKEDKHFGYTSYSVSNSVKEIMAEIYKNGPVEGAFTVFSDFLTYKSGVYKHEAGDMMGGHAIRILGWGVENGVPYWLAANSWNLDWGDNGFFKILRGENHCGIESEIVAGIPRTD

Cathepsin S [13] = target: T5, Cathepsin S; test: as §1; settings: read-out: Ki; procedure, shortened: as §2
Target sequence in this assay (P25774 whole entry): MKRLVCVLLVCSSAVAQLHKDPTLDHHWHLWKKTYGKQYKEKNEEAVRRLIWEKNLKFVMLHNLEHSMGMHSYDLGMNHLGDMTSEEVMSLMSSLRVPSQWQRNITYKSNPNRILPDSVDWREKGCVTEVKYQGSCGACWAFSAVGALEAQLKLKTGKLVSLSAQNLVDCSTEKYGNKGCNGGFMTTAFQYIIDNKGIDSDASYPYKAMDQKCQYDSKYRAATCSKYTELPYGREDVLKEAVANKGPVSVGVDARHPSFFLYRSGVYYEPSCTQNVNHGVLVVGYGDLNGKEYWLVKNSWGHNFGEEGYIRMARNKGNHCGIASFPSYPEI

Cathepsin S [14] = target: T5, Cathepsin S; test: Reversible competitive inhibition of human cathepsin S using fluorogenic AMC-derived peptide substrate assessed as reduction in residual activity at pH 7.4 preincubated for 30 mins followed by substrate addition; settings: read-out: Ki; procedure, shortened: as §2
Target sequence in this assay (P25774 whole entry): as above

Cathepsin K [15] = target: T6, Cathepsin K (Homo sapiens, UniProt P43235); test: Reversible competitive inhibition of human cathepsin K using fluorogenic AMC-derived peptide substrate assessed as reduction in residual activity preincubated for 30 mins followed by substrate addition
T6 sequence (P43235 whole entry): T3 sequence (whole entry)
Procedure, shortened: (§3)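 Inhibition constants (Ki) determined at pH 5.5, with reversibility and competitive mode also assessed.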

Procathepsin L [16] = target: T4, Procathepsin L; test: Reversible competitive inhibition of human cathepsin L using fluorogenic AMC-derived peptide substrate assessed as reduction in residual activity preincubated for 30 mins followed by substrate addition; procedure, shortened: as §3
Target sequence in this assay (P07711 whole entry): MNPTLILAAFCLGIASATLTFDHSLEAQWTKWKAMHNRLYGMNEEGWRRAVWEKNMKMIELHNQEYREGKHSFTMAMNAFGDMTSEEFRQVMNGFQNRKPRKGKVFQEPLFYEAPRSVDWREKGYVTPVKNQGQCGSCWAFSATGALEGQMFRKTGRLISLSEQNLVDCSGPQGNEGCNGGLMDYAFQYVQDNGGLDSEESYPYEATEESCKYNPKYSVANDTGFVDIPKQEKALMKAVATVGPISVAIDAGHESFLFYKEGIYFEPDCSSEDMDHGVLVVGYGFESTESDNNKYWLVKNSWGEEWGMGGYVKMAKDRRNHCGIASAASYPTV

Pro-cathepsin H = target: T7, Pro-cathepsin H (Homo sapiens, UniProt P09668); test: Reversible competitive inhibition of human cathepsin H using fluorogenic AMC-derived peptide substrate assessed as reduction in residual activity preincubated for 30 mins followed by substrate addition; settings: read-out: Ki
T7 sequence (P09668 whole entry): T2 sequence (whole entry)

Cathepsin S [17] = target: T5, Cathepsin S; test: Inhibition of human cathepsin S using fluorogenic AMC-derived peptide substrate assessed as reduction in residual activity preincubated for 30 mins followed by substrate addition
Target sequence in this assay (P25774 115-331 limits assumed): as the sequence (P25774 115-331 limits assumed) above

[18] = target: T3, Cathepsin K (Homo sapiens); test: Inhibition of human cathepsin K […] activity assessed as normalized bradykinin equivalents ratio at 1 uM pre-incubated for 15 mins before bradykinin substrate addition by competitive enzyme immunoassay (reference value: <0.5%); parameters: scale not given: the % may be the effect or the level left
[19] = target: T3, Cathepsin K (Homo sapiens); test: Inhibition of human cathepsin K […] activity assessed as normalized bradykinin equivalents ratio at 1 uM pre-incubated for 15 mins before kallidin substrate addition by competitive enzyme immunoassay (reference value: <0.5%); parameters: scale not given: the % may be the effect or the level left
Cathepsin K [20] = target: T6, Cathepsin K; test: Inhibition of human cathepsin K

Structure (SMILES): CSCC[C@H](NC(=O)[C@@H]1CCCN1C(=O)[C@H](Cc1c[nH]cn1)NC(=O)[C@H](Cc1c[nH]c2ccccc12)NC(=O)[C@H](CCCNC(=N)N)NC(=O)CNC(C)=O)C(=O)NNC(=O)N[C@@H](C)C(=O)N1CCC[C@H]1C(=O)N[C@@H](Cc1c[nH]c2ccccc12)C(=O)N[C@@H](CCC(=O)O)C(=O)N[C@H](C)C(=O)N[C@H](CCCNC(=N)N)C(N)=O
- inhibition (Trypsin (Homo sapiens)): inactive
- inhibition (Homo sapiens): inactive
- inhibition [1]: inactive
- inhibition [2]: inactive
- inhibition [3]: inactive
- inhibition [4]: Active
- inhibition [5]: Active
- inhibition [6]: Active
- inhibition (Procathepsin L [7]): Active
- inhibition (Cathepsin S [8]): Active
- inhibition (Cathepsin S [9]): Active
- inhibition [10]: Active
- inhibition (Cathepsin S [11]): inactive
- inhibition [12]: inactive
- Ki (Cathepsin S [13]): 0.026 µM
- Ki (Cathepsin S [14]): 0.017 µM
- Ki (Cathepsin K [15]): 0.003 µM
- Ki (Procathepsin L [16]): 0.005 µM
- Ki (Pro-cathepsin H): 7 µM
- inhibition (Cathepsin S [17]): Active

Structure (SMILES): CCCNC(=O)[C@H]1O[C@@H]1C(=O)N[C@H](C(=O)N1CCC[C@H]1C(=O)O)[C@@H](C)CC
- Activity [18]: < 0.5%
- Activity [19]: < 0.5%

Structure (SMILES): CC(C)(F)C[C@H](N[C@@H](c1ccc(-c2ccc(S(C)(=O)=O)cc2)cc1)C(F)(F)F)C(=O)NC1(C#N)CC1 [ODANACATIB]
- Ki (Cathepsin K [20]): 0.00018 µM
